{"source": "ChEMBL document CHEMBL4229446", "about": "“Development of Novel Monoamine Oxidase-B (MAO-B) Inhibitors with Reduced Blood-Brain Barrier Permeability for the Potential Management of Noncentral Nervous System (CNS) Diseases” (J Med Chem, 2018)", "key": {"Mus musculus [1]": {"test_system": "Mus musculus", "assay": "Acute toxicity in C57BL/6 mouse assessed as lethargy at 10.8 mg/kg, sc after 1 hr post-injection", "assay_type": "organism-based", "conditions": "in vivo"}, "[2]": {"assay": "Metabolic stability in human liver microsomes assessed as parent compound remaining at 1 uM after 60 mins by UPLC-MS/MS analysis", "assay_type": "ADME, microsome", "conditions": "microsomes, 1 h, 1 µM", "method_in_brief": "(§1)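 Compound at 1 μM with 0.5 mg/mL mouse or human liver microsomes in 100 mM potassium phosphate pH 7.4, 3.3 mM MgCl2, 1 mM NADPH, at 37 °C. Started with NADPH; minus-NADPH control run. Stopped at 0, 5, 15, 30, 45 and 60 min with acetonitrile/formic acid plus internal standard. Parent remaining by UPLC-MS/MS, in triplicate.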"}, "Mus musculus [3]": {"test_system": "Mus musculus", "assay": "Acute toxicity in C57BL/6 mouse assessed as piloerection at 10.8 mg/kg, sc after 1 hr post-injection", "assay_type": "organism-based", "conditions": "in vivo"}, "Mus musculus [4]": {"test_system": "Mus musculus", "assay": "Acute toxicity in C57BL/6 mouse assessed as piloerection at 10.8 mg/kg, iv after 1 hr post-injection", "assay_type": "organism-based", "conditions": "in vivo"}, "[5]": {"assay": "Cmax in C57BL/6 mouse plasma at 10.8 mg/kg, iv administered as single dose measured 24 hrs by UPLC-MS/MS analysis", "assay_type": "ADME, organism-based", "design": "dose 10.8 mg/kg, route intravenous", "method_in_brief": "(§2)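 Plasma extracted by protein precipitation/phospholipid removal; brain weighed, homogenised in 50 mM ammonium formate, extracted in acidified organic solvent, ng/g taken as ng/mL. Quantified by UPLC-MS/MS (MRM); parameters by noncompartmental analysis.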"}, "[6]": {"assay": "AUClast in C57BL/6 mouse plasma at 10.8 mg/kg, iv administered as single dose measured 24 hrs by UPLC-MS/MS analysis", "assay_type": "ADME, organism-based", "design": "dose 10.8 mg/kg, route intravenous, time 0 - last", "method_in_brief": "as §2"}, "[7]": {"assay": "Metabolic stability in human plasma assessed as parent compound remaining at 5 uM after 4 hrs by UPLC-MS/MS analysis", "assay_type": "ADME, cell-free", "conditions": "read-out: Stability", "method_in_brief": "(§3)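 Compound at 5 μM was incubated in mouse or human plasma at 37 °C with shaking. Sampled at 0, 5, 15, 30, 60, 120 and 240 min and stopped with ice-cold acetonitrile/0.1% formic acid containing internal standard. Supernatants analysed by UPLC-MS/MS for parent remaining. Run in triplicate.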"}, "Mus musculus [8]": {"test_system": "Mus musculus", "assay": "Acute toxicity in C57BL/6 mouse assessed as lethargy at 10.8 mg/kg, iv after 1 hr post-injection", "assay_type": "organism-based", "conditions": "in vivo"}, "[9]": {"assay": "Metabolic stability in mouse liver microsomes assessed as parent compound remaining at 1 uM after 60 mins by UPLC-MS/MS analysis", "assay_type": "ADME, microsome", "conditions": "microsomes, 1 h, 1 µM", "method_in_brief": "as §1"}, "Mus musculus [10]": {"test_system": "Mus musculus", "assay": "Acute toxicity in C57BL/6 mouse assessed as lethargy at 10.8 mg/kg, po after 1 hr post-injection", "assay_type": "organism-based", "conditions": "in vivo"}, "[11]": {"assay": "Cmax in C57BL/6 mouse brain at 10.8 mg/kg, iv administered as single dose measured 24 hrs by UPLC-MS/MS analysis", "assay_type": "ADME, organism-based", "design": "dose 10.8 mg/kg, route intravenous", "method_in_brief": "(§4)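 21 animals dosed at 0 min, 3 sacrificed at each of 0, 5, 15, 30 min, 1, 4 and 24 h. Plasma was extracted by protein precipitation with phospholipid removal. Brain was weighed, bead-homogenised in 50 mM ammonium formate and extracted in acidified organic solvent. Quantified by UPLC-MS/MS (MRM). Brain ng/g taken as ng/mL. Parameters came from noncompartmental analysis. Kp = AUClast brain/plasma.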"}, "[12]": {"assay": "Tmax in C57BL/6 mouse plasma at 10.8 mg/kg, iv administered as single dose measured 24 hrs by UPLC-MS/MS analysis", "assay_type": "ADME, organism-based", "method_in_brief": "as §2"}, "[13]": {"assay": "Apparent half-life of the terminal disposition phase in C57BL/6 mouse brain at 10.8 mg/kg, iv administered as single dose measured 24 hrs by UPLC-MS/MS analysis", "assay_type": "ADME, organism-based", "conditions": "read-out: t1/2 lambda z (converted)", "method_in_brief": "as §4"}, "[14]": {"assay": "Metabolic stability in mouse plasma assessed as parent compound remaining at 5 uM after 4 hrs by UPLC-MS/MS analysis", "assay_type": "ADME, cell-free", "conditions": "read-out: Stability", "method_in_brief": "as §3"}, "Mus musculus [15]": {"test_system": "Mus musculus", "assay": "Acute toxicity in C57BL/6 mouse assessed as piloerection at 10.8 mg/kg, po after 1 hr post-injection", "assay_type": "organism-based", "conditions": "in vivo"}, "[16]": {"assay": "Ratio of AUClast in brain to plasma in C57BL/6 mouse at 10.8 mg/kg, iv administered as single dose measured 24 hrs by UPLC-MS/MS analysis", "assay_type": "ADME, organism-based", "method_in_brief": "as §4"}, "[17]": {"assay": "Tmax in C57BL/6 mouse brain at 10.8 mg/kg, iv administered as single dose measured 24 hrs by UPLC-MS/MS analysis", "assay_type": "ADME, organism-based", "method_in_brief": "as §2"}, "[18]": {"assay": "Apparent half-life of the terminal disposition phase in C57BL/6 mouse plasma at 10.8 mg/kg, iv administered as single dose measured 24 hrs by UPLC-MS/MS analysis", "assay_type": "ADME, organism-based", "conditions": "read-out: t1/2 lambda z (converted)", "method_in_brief": "as §2"}, "[19]": {"assay": "AUClast in C57BL/6 mouse brain at 10.8 mg/kg, iv administered as single dose measured 24 hrs by UPLC-MS/MS analysis", "assay_type": "ADME, organism-based", "design": "dose 10.8 mg/kg, route intravenous, time 0 - last", "method_in_brief": "as §4"}}}
{"smiles": "C#CCN(C)[C@H](C)Cc1ccccc1", "note": "[SELEGILINE]", "values": [{"measurement": "Activity", "setting": "Mus musculus [1]", "result": "Toxic"}, {"measurement": "Stability", "setting": "[2]", "result": "Unstable"}, {"measurement": "Activity", "setting": "Mus musculus [3]", "result": "Toxic"}, {"measurement": "Activity", "setting": "Mus musculus [4]", "result": "Toxic"}, {"measurement": "Cmax", "setting": "[5]", "result": 569, "unit": "ng/mL"}, {"measurement": "AUC(0-t) at 24 h", "setting": "[6]", "result": 242, "unit": "ng·h/mL"}, {"measurement": "remaining at 4 h, 5 µM", "setting": "[7]", "result": 55, "unit": "%"}, {"measurement": "Activity", "setting": "Mus musculus [8]", "result": "Toxic"}, {"measurement": "Stability", "setting": "[9]", "result": "Unstable"}, {"measurement": "Activity", "setting": "Mus musculus [10]", "result": "Toxic"}, {"measurement": "Cmax", "setting": "[11]", "result": 4220, "unit": "ng/mL"}, {"measurement": "Tmax", "setting": "[12]", "result": 5, "unit": "min"}, {"measurement": "half-life", "setting": "[13]", "result": 17.4, "unit": "min"}, {"measurement": "remaining at 4 h, 5 µM", "setting": "[14]", "result": 61, "unit": "%"}, {"measurement": "Activity", "setting": "Mus musculus [15]", "result": "Toxic"}, {"measurement": "Kp at 24 h", "setting": "[16]", "result": 5.73}, {"measurement": "Tmax", "setting": "[17]", "result": 5, "unit": "min"}, {"measurement": "half-life", "setting": "[18]", "result": 33.6, "unit": "min"}, {"measurement": "AUC(0-t) at 24 h", "setting": "[19]", "result": 1390, "unit": "ng·h/mL"}]}
